# Experimental data from different studies.
# Compare with care: the assays were run in different laboratories.
# Target: Protein kinase C zeta type (PRKCZ, Homo sapiens, UniProt Q05513)
Compound,test,setting,measurement,value
COc1cc(-c2cc(-c3ccc(N4CCNCC4)cc3)cnc2C)cc(OC)c1OC,"enzyme activity, inhibitor",0.1 µM,inhibition,5%
Nc1nc(NC2CCCCC2)sc1C(=O)c1ccccc1,"enzyme activity, inhibitor",10 µM,remaining activity,83%
Oc1cccc(-c2nc(N3CCOCC3)c3oc4ncccc4c3n2)c1,"enzyme activity, inhibitor",10 µM,remaining activity,98%
CN(c1ncccc1CNc1nc(Nc2ccc3c(c2)CC(=O)N3)ncc1C(F)(F)F)S(C)(=O)=O,"enzyme activity, inhibitor",1 µM,inhibition,0%
CCCS(=O)(=O)Nc1ccc(F)c(C(=O)c2c[nH]c3ncc(-c4ccc(Cl)cc4)cc23)c1F,"enzyme activity, inhibitor",1 µM,inhibition,< 20%
COc1cc(Nc2cnc(C#N)c(O[C@H](C)CN(C)C)n2)ncc1-c1cnn(C)c1,"enzyme activity, inhibitor, radiometric",10 µM,remaining activity,79%
Cc1ccc(C(=O)NCc2ccsc2)cc1C#Cc1cn(C(C)C)c2ncnc(N)c12,"enzyme activity, inhibitor",1 µM,activity vs control,111%
COc1cc2ncnc(Nc3ccc(Oc4ccccc4)cc3C)c2cc1OC,"enzyme activity, inhibitor",1 µM,inhibition,3%
COc1cccc2c(NCc3ccccc3)nc(-n3c(N)nc4ccccc43)nc12,"target engagement in cells, inhibitor, chemoproteomics",20 mM,inhibition,19.7%
Cn1c2c(Cl)c(Cl)ccc2c2cc[nH]c(=O)c21,"thermal stability, DSF",10 µM,ΔTm,0.4 °C
O=C(Nc1cnn(-c2csc(C(=O)NC3COC3)c2)c1)Nc1c(F)cccc1Cl,"enzyme activity, inhibitor",5 µM,remaining activity,93.6%
CC(C)(C)c1nc2c(s1)c1nc(N)ncc1c1ccc(NS(=O)(=O)c3c(F)cccc3F)c(F)c12,"enzyme activity, inhibitor, radiometric",1 µM,remaining activity,107%
COc1cc(/C=C/C(=O)CC(=O)/C=C/c2ccc(O)c(OC)c2)ccc1O,"enzyme activity, inhibitor",1 µM,activity vs control,94%
CN1CCC2(CC1)NC(=O)c1c(c3ccc(Cl)c(Cl)c3n1C)C2C#N (racemic),"thermal stability, DSF",10 µM,ΔTm,0 °C
O=C1Nc2ccc(Cl)cc2C1=Cc1cc(Cl)c(O)c(Cl)c1,cell-free assay,0.5 µM,remaining signal,95.3%
Cn1c2c(Cl)c(Cl)ccc2c2cc(N)[nH]c(=O)c21,"thermal stability, DSF",10 µM,ΔTm,0.1 °C
CNC(=O)c1cc(Oc2ccc(NC(=O)Nc3ccc(Cl)c(C(F)(F)F)c3)cc2)ccn1,"enzyme activity, inhibitor",10 µM,inhibition,-5%
